High-throughput results (PubChem BioAssay)
Only some compounds are listed: those with a hit (about 2.1% of all), similar ones and a draw of the others.
MC4R ag barr: agonists of human melanocortin 4 receptor (MC4R) beta-arrestin; U2OS MC4R beta-arrestin complementation, luminescence; percent of melanotan II response, DMSO zero; activation, % at 8.9 µM; actives 0.98% (n = 360,000);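 active = activation above a per-plate cutoff, the mean activation of sample wells on that plate plus 3 SD, cut at about 8% in these data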
MC4R antag cAMP: antagonists of human melanocortin 4 receptor (MC4R). P32245. MC4R-expressing cells, MTII-stimulated cAMP, LANCE TR-FRET. inhibition, % at 6.5 µM. actives 0.48% (n = 360,000). AID 540295;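 active = inhibition above its plate's cutoff, the mean of tested wells on that plate plus 3 SD, cut at about 29% in these data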;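 also: 0% = Melanotan II alone and 100% = Melanotan II plus saturating MCL0020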
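System: U2OS cells stably expressing human melanocortin 4 receptor (MC4R). Reagent: Melanotan II challenge after compound preincubation. Doses: 6.5 µM. Times: 30-min compound, 1-h challenge, 1-h detection, room temperature. Measured by: TR-FRET with Eu-cAMP and labeled anti-cAMP, 671 nm. Replicates: singlicate.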
TLR4 MyD88 comp: blocks binding of human TLR4 to MyD88. actives 0.18% (n = 200,000). O00206+Q99836. AID 861. inhibition, % at 8.4 µM. HeLa CL3-4 TLR4/MyD88 BLA complementation, FRET ratio; in the data active = inhibition above about 25%;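 also: 0% = vehicle and 100% = reference inhibitor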
TLR9-MyD88 inh: inhibitors of human TLR9-MyD88 binding; Q9NR96+Q99836; CHO BLA complementation TLR9-MyD88, CCF4 FRET ratio; inhibition, % at 4.98 µM; actives 0.21% (n = 340,000);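 active = inhibition above the mean over all tested compounds plus 3 SD, cut at about 21% in these data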;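 also: 0% = DMSO only wells and 100% = clavulanate BLA inhibitor control wells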
NOD2 RIPK2 PPI: blocks binding of human NOD2 to RIPK2 | O43353 | CHO BLA complementation NOD2-RIPK2, CCF4 ratio | inhibition, % at 4.98 µM | actives 0.38% (n = 360,000); in the data active = inhibition above about 21%;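 also: 0% = vehicle only and 100% = reference blocker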
Target sequence (O43353 whole entry, looked up): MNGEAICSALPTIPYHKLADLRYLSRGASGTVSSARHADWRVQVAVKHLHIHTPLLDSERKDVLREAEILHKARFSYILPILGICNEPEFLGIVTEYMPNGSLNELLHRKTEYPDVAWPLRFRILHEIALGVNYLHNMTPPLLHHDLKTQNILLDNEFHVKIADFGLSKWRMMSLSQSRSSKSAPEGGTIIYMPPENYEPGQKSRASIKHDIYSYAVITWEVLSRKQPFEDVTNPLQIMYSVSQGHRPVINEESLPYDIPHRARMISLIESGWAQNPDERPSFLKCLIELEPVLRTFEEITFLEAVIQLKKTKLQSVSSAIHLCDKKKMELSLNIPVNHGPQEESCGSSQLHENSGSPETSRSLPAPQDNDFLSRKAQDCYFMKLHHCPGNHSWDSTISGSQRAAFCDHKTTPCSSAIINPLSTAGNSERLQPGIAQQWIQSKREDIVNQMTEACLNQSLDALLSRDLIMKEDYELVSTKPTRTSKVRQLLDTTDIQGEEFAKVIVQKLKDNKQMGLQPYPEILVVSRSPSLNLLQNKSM
MIN6 prolif-1: inducers of beta-cell replication in MIN6 cells. MIN6 cells proliferation, ATPlite luminescence, 48 h; cells starved in 0.2% serum; 100% = growth in 10% serum. actives 0.29% (n = 330,000). proliferation, % at 10 µM;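 active = compounds whose signal lies at least 3.5 SD above the mean of all wells on their plate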;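 also: 0% = DMSO-treated cells in low-serum medium and 100% = 10% serum control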
MIN6 prolif-2: confirmation of inducers of beta-cell replication in MIN6 cells | proliferation increase, % at 50 µM | 920 tested, under 10 active | shares compounds with MIN6 prolif-1 | AID 463095 | MIN6 beta-cell proliferation, ATPlite luminescence, 48 h; cells kept in 0.2% serum; scaled between 0.2% and 10% serum;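 active = proliferation increase above 40% at any of the four tested concentrations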
* marks the source's active call; other numbers are inactive results; . = not tested or not shown.

SMILES	MC4R ag barr	MC4R antag cAMP	TLR4 MyD88 comp	TLR9-MyD88 inh	NOD2 RIPK2 PPI	MIN6 prolif-1	MIN6 prolif-2
CC(=O)OC[C@H]1O[C@@H](O/N=C/[C@@H](C)[C@H](OCc2ccccc2)C(C)C)[C@H](OC(C)=O)[C@@H](OC(C)=O)[C@@H]1OC(C)=O	.	.	-4.1	.	.	-4.7	.
Cc1ccccc1NS(=O)(=O)c1ccc(C(=O)NCC(c2ccco2)N(C)C)cc1 (centres undefined)	-1.7	-4.8	.	0.2	-3.7	11.5*	-3.4
O=C(c1ccsc1)N1CCCC(Nc2cccc(F)c2)C1 (centres undefined)	-1.1	-3.5	.	-1.2	2.2	11.6*	-1.5
CCOCCn1c(=NC(=O)c2cc(Cl)sc2Cl)sc2cc(S(N)(=O)=O)ccc21	.	.	-9.2	.	.	-1.6	.
CCOC(=O)C1CCCN(C2CC(=O)N(c3ccc(N4C(=O)CC(N5CCCC(C(=O)OCC)C5)C4=O)cc3)C2=O)C1 (centres undefined)	0.1	5.3	-0.6	1.7	0.0	9.5*	-0.9
CCN(CCn1cccn1)Cc1nc(-c2ccc(OC)cc2)no1	2.7	12.0	2.4	-1.4	-3.9	7.2*	-2.4
CCOC(=O)N1CCN(C(C(=O)NC2CCCC2)c2cccc(OC)c2OC)CC1 (centres undefined)	.	.	.	.	1.1	.	.
O=C(CSc1ccccn1)c1ccc(F)cc1	-2.6	2.7	8.8	5.2	-0.8	-2.0	.
Cc1cc(NS(=O)(=O)c2ccc(NC(=O)CSc3nnc(-c4ccco4)n3C)cc2)nc(C)n1	-0.9	1.2	-6.6	5.9	-0.8	5.8*	1.6
Cc1ccc(-c2nc3nc4ccccc4nc3n2Cc2ccco2)cc1	4.3	13.2	-1.2	-31.0	-4.3	-2.5	.
COC(=O)C1CCN(C(=O)c2oc3c(Cl)cc(C)cc3c2C)CC1	-1.1	-2.0	.	3.3	7.9	11.5*	-6.5
C[C@@H]1CCCCO[C@@H](CN(C)C(=O)CCC(F)(F)F)[C@@H](C)CN([C@H](C)CO)C(=O)c2cc(N(C)C)ccc2O1	0.1	-0.2	.	2.4	-17.2	.	.
CCN(CC(=O)Nc1ccccc1C(F)(F)F)C(=O)c1ccc(-n2nc(C)c(CCC(=O)OC)c2C)cc1	-0.7	0.4	.	8.5	-0.7	.	.
NC(=O)c1cc([N+](=O)[O-])ccc1NCc1cccnc1	-0.8	27.6	-4.3	1.6	-1.1	1.8	.
CC(C)CNC(=O)COC(=O)c1ccccc1SCC(=O)NCC(C)C	-2.8	-0.7	-25.3	-1.7	-1.3	7.8*	1.7
Cc1c(C(=O)N2CCC2(C)C(=O)O)oc2ccccc12 (centres undefined)	0.5	2.6	.	.	-13.1	.	.
Cc1ccnc(NC(=O)CCC(=O)c2cc(C)sc2C)c1	0.0	-0.9	.	-4.7	2.7	2.9	.
O=C(Nc1ccccc1O)C(c1ccccc1)c1ccccc1	1.5	-1.4	.	9.1	-0.6	-6.5	.
CC(C)(C)c1cc(=O)n(-c2ccccc2)[nH]1	-0.1	-5.4	-0.3	4.0	1.5	.	.
C/C(=N/NC(=O)CN1CCN(S(=O)(=O)c2ccc(Br)cc2)CC1)c1ccco1	-0.6	16.4	-8.9	9.9	0.9	-1.7	.
CC1(C)CC2CC(C)(CN2C(=O)COC(=O)c2cccc([N+](=O)[O-])c2)C1 (centres undefined)	0.1	12.5	.	-7.0	-5.3	7.4*	-1.4
CCN(CC(=O)Nc1c(F)cccc1F)C(=O)Cn1[nH]c(=O)c2ccccc2c1=O	-0.4	6.1	.	3.4	-5.7	11.3*	-0.4
Cc1ccc(F)cc1NC(=O)CSc1n[nH]c(N)n1	-0.2	7.8	.	-3.2	2.8	-0.9	.
CN(CC(=O)Nc1ccc(F)cc1)S(=O)(=O)c1ccc2c(c1)c(=O)n(C)c(=O)n2C	-0.6	16.6	.	-0.5	3.7	-2.1	.
Cc1c(N=C2NC(=O)/C(=C/c3ccc(O)cc3)S2)c(=O)n(-c2ccccc2)n1C	-0.1	-33.5	6.4	3.8	0.3	4.4*	-2.2
SMILES	MC4R ag barr	MC4R antag cAMP	TLR4 MyD88 comp	TLR9-MyD88 inh	NOD2 RIPK2 PPI	MIN6 prolif-1	MIN6 prolif-2
COC(=O)c1sc(NC(=O)c2ccoc2C)nc1C	-3.7	2.3	2.6	-3.7	-3.0	.	.
CC1CCC2(CC1)NC(=O)N(CC(=O)Nc1ccc3c(c1)OCCO3)C2=O (centres undefined)	-2.8	9.7	7.2	-0.9	-0.5	0.6	.
CCN(CC)Cc1c(C(=O)N/N=C/c2ccc(C)o2)nnn1-c1nonc1N	-0.7	-1.1	.	13.1	-6.1	0.0*	3.7
CCc1ccccc1NC(=O)COC(=O)c1cccs1	-0.6	-4.5	.	-1.8	-4.7	8.1*	1.8
CCN(CC)S(=O)(=O)c1cccc(-c2nnc(SCC(=O)c3cc(C)n(C)c3C)o2)c1	-2.3	0.3	3.3	-3.5	-11.1	11.7*	0.8
O=C(N/N=C/c1cc2c(cc1Cl)OCO2)c1cccc(Br)c1	-0.3	0.2	.	-11.1	-11.2	11.3*	-1.7
O=c1[nH]cc(S(=O)(=O)N2CCOCC2)c(=O)[nH]1	-1.4	2.1	.	-4.7	5.2	-2.9	.
Cc1ccccc1CNC(=O)c1ccccc1N	0.2	12.2	-6.8	-11.9	0.2	8.4*	-2.4
O=[N+]([O-])c1ccc(-n2nnnc2CN2CCCCC2)cc1	-2.4	5.1	-5.8	0.5	-11.7	9.3*	5.5
Cn1c(=O)c2cn(-c3ccccc3)cc2n(C)c1=O	-0.5	3.5	2.9	-4.8	1.0	5.4*	1.0
CCN1CCN(C(c2cccc(OC)c2)c2sc3nc(C)nn3c2O)CC1 (centres undefined)	-1.3	-1.0	-9.0	6.3	-8.5	0.0	.
COc1ccc(NS(=O)(=O)c2cccc(C(=O)NNC(=O)CNC(=O)c3cccc(C)c3)c2)cc1	-2.8	4.0	.	-2.4	7.8	9.7*	1.6
S=C(NN=C(C1CC1)C1CC1)Nc1ccccc1	-0.6	-12.0	3.7	-9.9	-2.6	-1.8	.
O=C1N=C(N2CCN(c3ccccc3)CC2)S/C1=C\c1ccco1	4.3	-6.9	-2.3	1.1	4.5	-2.4	.
CCOC(=O)N1CCC(N2C(=O)c3ccccc3C2Nc2cc(OC)c(OC)c(OC)c2)CC1 (centres undefined)	0.0	-0.1	-1.1	-2.8	10.5	0.1	.
CC1CCN(CC(=O)Nc2nc(-c3ccccc3)cs2)CC1	1.4	4.6	.	4.2	1.5	6.2*	-6.2
CC(=O)c1ccc(OCC(=O)NC2CCS(=O)(=O)C2)cc1 (centres undefined)	-1.1	3.5	-0.7	-0.1	-1.8	5.0*	0.2
O=C1OC(Nc2ccc3c(c2)OCO3)c2ccccc21 (centres undefined)	-1.9	6.4	-21.6	2.5	-8.6	5.0*	-6.0
